According to ChEMBL document CHEMBL3763126, “Development of sigma-1 (σ1) receptor fluorescent ligands as versatile tools to study σ1 receptors” (Eur J Med Chem, 2016):

Assays:
[1] = molecular target: T1, Sigma non-opioid intracellular receptor 1 (Homo sapiens, UniProt Q99720); assay: Displacement of 5-(Dimethylamino)-2-{6-[(5-(4-(4-methylpiperidin-1-yl)butyl)naphthalen-2-yl)oxy]hexyl}isoindole-1,3-dione from sigma 1 receptor (unknown origin) expressed in MCF7 cells after 75 mins by flow cytometry
[2] = Displacement of [3H]-DTG from sigma 2 receptor in Wistar hannover rat liver membrane after 120 mins; type: cell membranes
How it was run: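 Six to nine concentrations of test drug, two or three experiments in duplicate; IC50 for inhibition of specific binding, Ki from nonlinear curve fitting.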

[3] = molecular target: T1, Sigma non-opioid intracellular receptor 1; assay: Displacement of 5-(Dimethylamino)-2-(6-((5-(4-(4-methylpiperidin-1-yl)butyl)-5,6,7,8-tetrahydronaphthalen-2-yl)oxy)hexyl)isoindoline-1,3-dione from sigma 1 receptor (unknown origin) expressed in MCF7 after 75 mins by flow cytometry
[4] = molecular target: Sigma non-opioid intracellular receptor 1 (Cavia porcellus, UniProt Q60492); assay: Displacement of [3H]-pentazocine from sigma 1 receptor in guinea pig brain membrane after 120 mins; type: cell membranes
How it was run: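 IC50 from six to nine drug concentrations, two or three experiments with duplicate samples; Ki obtained by nonlinear curve fitting.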

T1 sequence (Q99720 whole entry): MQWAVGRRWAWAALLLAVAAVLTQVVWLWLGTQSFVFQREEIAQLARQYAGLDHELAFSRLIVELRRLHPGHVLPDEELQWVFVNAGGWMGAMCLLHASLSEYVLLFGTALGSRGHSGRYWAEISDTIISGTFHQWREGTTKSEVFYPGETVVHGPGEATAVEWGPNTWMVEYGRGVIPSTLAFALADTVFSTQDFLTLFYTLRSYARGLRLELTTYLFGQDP
Sequence of Sigma non-opioid intracellular receptor 1 (Cavia porcellus, UniProt Q60492) (Q60492 whole entry): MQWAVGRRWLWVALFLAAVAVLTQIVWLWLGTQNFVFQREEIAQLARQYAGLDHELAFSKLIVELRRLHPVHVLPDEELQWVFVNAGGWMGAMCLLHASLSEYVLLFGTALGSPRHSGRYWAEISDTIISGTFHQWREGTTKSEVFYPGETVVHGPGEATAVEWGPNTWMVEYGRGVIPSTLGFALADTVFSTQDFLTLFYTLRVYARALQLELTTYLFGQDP

| SMILES | IC50 [1] [nM] | Ki [2] [nM] | IC50 [3] [nM] | Ki [4] [nM] |
| --- | --- | --- | --- | --- |
| CC1CCN(CCCCC2CCCc3cc(OCCCCCCN4C(=O)c5ccc(N(C)C)cc5C4=O)ccc32)CC1 (stereo not drawn) | – | 48.3 | – | 3.61 |
| COc1cccc2c1CCCC2CCC(=O)N1CCN(C2CCCCC2)CC1 (stereo not drawn) | – | 179 | – | – |
| COc1ccc2c(c1)CCCC2CCCCN1CCC(C)CC1 (stereo not drawn) | 12.1 | 48.7 | 11.3 | 1.01 |

Now those with a lower Ki [2], led by results:

| IC50 [1] [nM] | Ki [2] [nM] | IC50 [3] [nM] | Ki [4] [nM] | SMILES |
| --- | --- | --- | --- | --- |
| 10.6 | 17.9 | 15.5 | – | COc1ccc2c(CCCCN3CCC(C)CC3)cccc2c1 |
| – | 45.6 | – | 5.2 | CC1CCN(CCCCc2cccc3cc(OCCCCCCN4C(=O)c5ccc(N(C)C)cc5C4=O)ccc23)CC1 |
| – | 4.24 | – | – | COc1cc2c(cc1OC)CN(CCCN1CCc3c(OC)cccc3C1=O)CC2 |
